Values joined by “and” are separate entries in the source; they are usually repeats but may differ in a detail not shown here. Identical values can stand only once. Screen size: about 360,000 compounds; about 740 (0.21%) were called active.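 Rule for the calls: active = mean lysis activity across replicates of at least 80%, whatever share of replicates individually reach that level; inactive = mean lysis activity below 80%.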 This excerpt belongs to a sample that is enriched for actives. Some structures have more than one record in an assay (separate samples or runs), and their calls can disagree.
Experiment: Cryptococcus neoformans cell lysis inducers, primary screen, AK release luminescence, single concentration (AID 651654)
Conditions: C. neoformans lysis, adenylate kinase release luminescence, 4 h; at 15 µM; stronger effect = higher value
Outline: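 Test system: log-phase Cryptococcus neoformans yeast cells; Quantity: yeast cell density of 5 × 10^6 cells/mL; Buffer or medium: YPD; Doses: single compound concentration per well; Timing: 4 h at 37 °C static, read 1 h later; Measured by: AK luminescence; Read-out basis: lysis from increased AK signal; Control set: Clomiphene as positive control.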

| Compound | lysis activity |
| --- | --- |
| C[C@H](CO)N1C[C@H](C)[C@H](CN(C)C(=O)Oc2ccc3ccccc3c2)OCc2cnnn2CCCC1=O | -8.92% (inactive) |
| C[C@H]1CN([C@@H](C)CO)C(=O)CCCn2nncc2CO[C@H]1CN(C)C(=O)Oc1cccc2ccccc12 | 5.65% (inactive) and 82.4% (active) and -0.095% (inactive) |
| O=C(Cc1ccccc1)N1CCCCN2[C@H](C1)[C@H](c1ccc(C#CC3(O)CCCC3)cc1)[C@@H]2CO | -1.31% (inactive) |
| COc1cccc(C(c2nnnn2-c2ccc3c(c2)OCCO3)N2CCC3(CC2)C(=O)NCN3c2ccccc2)c1OC (stereo not given) | -24.5% (inactive) |
| C[C@H]1CN([C@@H](C)CO)C(=O)CCCn2nncc2CO[C@H]1CN(C)C(=O)Oc1ccccc1 | -2.79% (inactive) and -0.658% (inactive) and 0.85% (inactive) |
